What was measured:
[1] = system: Mus musculus; test: Tested for change in body weight from onset to termination at dose of 5 mg/kg; type: functional
In short: (§1)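 Female CD-1 mice inoculated ip with 0.1 mL of 10^7 Sarcoma 180 ascites cells/mL. Drug in 0.9% NaCl with 5% ethanol and Tween 80, serially diluted in saline, given ip once daily for 6 days starting 24 h after implantation. Dose based on mean starting weight. Controls received saline. Weight change recorded from day 0 to day 7, as % change.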

[2] = system: Mus musculus; test: Tested for number of animal surviving at least 50 days out of 10 animal treated at dose of 2.5 mg/kg; type: functional
In short: (§2)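 Female CD-1 mice, Sarcoma 180 ascites, 0.1 mL of 10^7 cells/mL given ip. Drug in 0.9% NaCl, 5% ethanol, Tween 80, serially diluted with saline. Dosed ip at 0.5 mL daily for 6 days from 24 h post-implant; daily dose based on starting mean weight. T/C is the mean survival of treated mice dying before 50 days vs controls. Survivors are those alive ≥50 days out of those treated.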

[3] = system: Mus musculus; test: Tested for number of animal surviving at least 50 days out of 5 animal treated at dose of 5 mg/kg
[4] = system: Mus musculus; test: Tested for change in body weight from onset to termination at dose of 20 mg/kg; type: functional; in short: as §1
[5] = system: Mus musculus; test: Tested for change in body weight of Mice bearing Ehrlich carcinoma from onset to termination at dose of 5 mg/kg; type: functional
In short: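 Female CD-1 mice given ip implants of Ehrlich carcinoma (0.1 mL of 10^7 cells/mL). Drug in saline containing 5% ethanol and Tween 80, injected ip once daily for 6 consecutive days from 24 h post-implant. Controls received 0.9% NaCl. % body weight change measured between tumor implantation (day 0) and day 7.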

[6] = system: Mus musculus; test: Tested for mean survival time treated animal not surviving 50 days as a percentage at dose of 2.5 mg/kg; type: functional; in short: as §2
[7] = system: Mus musculus; test: Tested for mean survival time of Mice bearing […] 755 not surviving 50 days as a percentage at dose of 20 mg/kg; type: functional
In short: (§3)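 Female AKD2F1 mice, adenocarcinoma 755, 0.1 mL of 10^7 cells/mL given ip. Vehicle 0.9% NaCl/5% ethanol/Tween 80, serially diluted with saline. Dosed ip at 0.5 mL once daily for 6 consecutive days starting 24 h post-implant; saline controls. T/C is the mean survival of non-50-day survivors as % of controls. Survivors are those alive ≥50 days.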

[8] = system: Mus musculus; test: Tested for Mice bearing Ehrlich carcinoma surviving at least 50 days out of 10 animal treated at dose of 5 mg/kg; type: functional
In short: (§4)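 Female CD-1 mice, Ehrlich ascites carcinoma, 0.1 mL of 10^7 cells/mL given ip. Drug in 0.9% NaCl with 5% ethanol and trace Tween 80, serially diluted with saline. Dosed ip at 0.5 mL once daily for 6 days from 24 h post-implant; saline controls. T/C is the mean survival of treated mice dying before 50 days as % of controls. Survivors are those alive ≥50 days.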

[9] = system: Mus musculus; test: Tested for Mice bearing […] 755 surviving at least 50 days out of 5 animal treated at dose of 20 mg/kg; type: functional; in short: as §3
[10] = system: Mus musculus; test: Tested for number of animal surviving at least 50 days out of 10 animal treated at dose of 20 mg/kg; type: functional; in short: as §2
[11] = system: Mus musculus; test: Tested for Mice bearing Ehrlich carcinoma surviving at least 50 days out of 10 animal treated at dose of 10 mg/kg; type: functional; in short: as §4
[12] = system: Mus musculus; test: Tested for Mice bearing Ehrlich carcinoma surviving at least 50 days out of 10 animal treated at dose of 20 mg/kg; type: functional; in short: as §4
[13] = system: Mus musculus; test: Tested for Mice bearing […] 755 surviving at least 50 days out of 5 animal treated at dose of 10 mg/kg; type: functional; in short: as §3
[14] = system: Mus musculus; test: (§5) Tested for change in body weight from onset to termination at dose of 10 mg/kg; type: functional
In short: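 Tumor-bearing mice were dosed ip once daily for 6 consecutive days from 24 h after ip tumor implantation; saline controls. Each group was weighed on day 7, the day after the last injection, and the change from the implantation day (day 0) was expressed as % body-weight change, used as a toxicity measure.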

[15] = system: Mus musculus; test: Tested for mean survival time of Mice bearing […] 755 not surviving 50 days as a percentage at dose of 10 mg/kg; type: functional; in short: as §3
[16] = system: Mus musculus; test: Tested for change in body weight of Mice bearing […] 755 from onset to termination at dose of 5 mg/kg; type: functional
In short: (§6)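 Adenocarcinoma 755 implanted ip (0.1 mL of 10^7 cells/mL) in female AKD2F1 mice. Daily ip dosing for 6 days beginning 24 h after implantation, vehicle 0.9% NaCl/5% ethanol/Tween 80, lower doses by saline dilution. Control mice received saline. Weight difference between day 0 and day 7 taken as % change and used as a toxicity measure.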

[17] = system: Mus musculus; test: Tested for mean survival time treated animal not surviving 50 days as a percentage at dose of 5 mg/kg; type: functional; in short: as §2
[18] = system: Mus musculus; test: Tested for change in body weight from onset to termination at dose of 15 mg/kg; type: functional; in short: as §1
[19] = system: Mus musculus; test: Tested for number of animal surviving at least 50 days out of 25 animal treated at dose of 15 mg/kg
[20] = system: Mus musculus; test: Tested for mean survival time of Mice bearing Ehrlich carcinoma not surviving 50 days as a percentage at dose of 20 mg/kg; type: functional; in short: as §4
[21] = system: Mus musculus; test: Tested for change in body weight of Mice bearing […] 755 from onset to termination at dose of 20 mg/kg; type: functional; in short: as §6
[22] = system: Mus musculus; test: Tested for change in body weight of Mice bearing […] 755 from onset to termination at dose of 10 mg/kg; type: functional; in short: as §6
[23] = system: Mus musculus; test: Tested for change in body weight from onset to termination at dose of 2.5 mg/kg; type: functional; in short: as §1
[24] = system: Mus musculus; test: Tested for change in body weight from onset to termination at dose of 1.25 mg/kg; type: functional; in short: as §1
[25] = system: Mus musculus; test: Tested for mean survival time treated animal not surviving 50 days as a percentage at dose of 10 mg/kg; type: functional; in short: as §2
[26] = system: Mus musculus; test: Tested for mean survival time of Mice bearing […] 755 not surviving 50 days as a percentage at dose of 5 mg/kg; type: functional; in short: as §3
[27] = system: Mus musculus; test: Tested for number of animal surviving at least 50 days out of 10 animal treated at dose of 15 mg/kg; type: functional; in short: as §2
[28] = system: Mus musculus; test: Tested for mean survival time treated animal not surviving 50 days as a percentage at dose of 20 mg/kg; type: functional; in short: as §2
[29] = system: Mus musculus; test: Tested for mean survival time treated animal not surviving 50 days as a percentage at dose of 1.25 mg/kg; type: functional; in short: as §2
[30] = system: Mus musculus; test: Tested for mean survival time of Mice bearing Ehrlich carcinoma not surviving 50 days as a percentage at dose of 10 mg/kg; type: functional; in short: as §4
[31] = Tested for inhibition of growth of sarcoma 180 cells in culture; type: functional, cell-based; details: Mus musculus
In short: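 Sarcoma 180 cells in suspension in Fischer's medium with 10% horse serum and penicillin/streptomycin, seeded at 10^4 cells/mL. Drug added from 10× stocks in 10% Me2SO/PBS, final 1–100 μM. Control cultures contained 1% Me2SO. Triplicate Coulter counts at 24, 48 and 72 h. IC50 read from a plot of inhibition of cell-number increase at 72 h versus concentration.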

[32] = system: Mus musculus; test: Tested for mean survival time treated animal not surviving 50 days as a percentage at dose of 15 mg/kg; type: functional; in short: as §2
[33] = system: Mus musculus; test: Tested for Mice bearing […] 755 surviving at least 50 days out of 5 animal treated at dose of 5 mg/kg; type: functional; in short: as §3
[34] = system: Mus musculus; test: Tested for mean survival time of Mice bearing Ehrlich carcinoma not surviving 50 days as a percentage at dose of 5 mg/kg; type: functional; in short: as §4
[35] = system: Mus musculus; test: as §5; type: functional; in short: as §1; remark: listed apart in the source
[36] = system: Mus musculus; test: Tested for number of animal surviving at least 50 days out of 10 animal treated at dose of 5 mg/kg; type: functional; in short: as §2
[37] = system: Mus musculus; test: Tested for number of animal surviving at least 50 days out of 10 animal treated at dose of 10 mg/kg; type: functional; in short: as §2
[38] = system: Mus musculus; test: Tested for number of animal surviving at least 50 days out of 30 animals treated at dose of 5 mg/kg; type: functional; in short: as §2
[39] = system: Mus musculus; test: Tested for number of animal surviving at least 50 days out of 10 animals treated at dose of 20 mg/kg; type: functional; in short: as §2
[40] = system: Mus musculus; test: Tested for number of animal surviving at least 50 days out of 10 animals treated at dose of 2.5 mg/kg; type: functional; in short: as §2
[41] = system: Mus musculus; test: Tested for number of animal surviving at least 50 days out of 15 animals treated at dose of 15 mg/kg; type: functional; in short: as §2
[42] = system: Mus musculus; test: Tested for number of animal surviving at least 50 days out of 30 animals treated at dose of 10 mg/kg; type: functional; in short: as §2

Structure (SMILES) | Activity [1] | Activity [4] | Activity [5] | Mean survival time, treated vs control (T/C) [6] | Activity [7] | Survivors [8] | Survivors [9] | Survivors [10] | Survivors [11] | Survivors [12] | Survivors [13] | Activity [16] | Activity [17] | Activity [18] | Activity [20] | Activity [21] | Activity [22] | Activity [25] | Activity [28] | IC50 [31] | also measured
CCCc1c(O)c(C=O)c(C=O)c(O)c1CCC | 9% | -3% | 5% | 138% | 35% | 0 | 3 | 0 | 4 | 1 | 4 | -16% | 205% | 2% | 166% | -15% | -15% | 178% | 150% | 29 µM | Survivors [2]: 0; Survivors [3]: 4; Activity [14]: -1%; Activity [15]: 22%; Survivors [19]: 2; Activity [23]: 9%; Activity [24]: 10%; Activity [26]: 16%; Survivors [27]: 0; Activity [29]: 88%; Activity [30]: 202%; Activity [32]: 171%; Survivors [33]: 4; Activity [34]: 154%
COc1c(C)c(C)c(OC)c(C=O)c1C=O | 15% | 11% | – | – | – | – | – | 0 | – | – | – | – | 81% | – | – | – | – | 96% | 103% | 97 µM | Activity [35]: 15%; Survivors [36]: 0; Survivors [37]: 0
Cc1c(C)c(O)c(C=O)c(C=O)c1O | 6% | -4% | 21% | 128% | 138% | 0 | 2 | – | 2 | 3 | 5 | -2% | 182% | -3% | 127% | -11% | -13% | 195% | 91% | 26 µM | Activity [35]: 1%; Survivors [38]: 3; Survivors [39]: 0; Survivors [40]: 0; Activity [23]: 23%; Activity [26]: 27%; Survivors [41]: 0; Survivors [42]: 3; Activity [30]: 125%; Activity [32]: 148%; Survivors [33]: 4; Activity [34]: 120%
COc1c(C)c(C)c(O)c(C=O)c1C=O | – | – | – | – | – | – | – | – | – | – | – | – | – | – | – | – | – | – | – | 37 µM | –
